Source: ChEMBL document CHEMBL4043300, “2 H-1,2,3-Triazole-Based Dipeptidyl Nitriles: Potent, Selective, and Trypanocidal Rhodesain Inhibitors by Structure-Based Design” (J Med Chem, 2018)
In brackets after ≈: the same amount, converted by molar mass.

What was measured:
Procathepsin L = Procathepsin L (Homo sapiens, UniProt P07711); assay: Inhibition of human CatL using Cbz-Phe-Arg-AMC as substrate measured over 30 mins by fluorimetric method
Procedure, shortened: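 Human cathepsin L in a fluorimetric assay in 50 mM Tris pH 6.5, 5 mM EDTA, 200 mM NaCl, 0.005% Brij35 at 25 °C. Ki was calculated from IC50 by Cheng-Prusoff. Value is the average of two measurements, each in duplicate.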

L6 = assay: Cytotoxicity against rat L6 cells after 72 hrs by Alamar blue assay; type: cell-based; details: L6, 72 h
Procedure, shortened: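 Rat skeletal myoblast L6 cells in an Alamar Blue growth-inhibition assay. Value is the mean of at least 2 measurements.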

[1] = tested on: Trypanosoma brucei rhodesiense; assay: Antitrypanosomal activity against bloodstream form of Trypanosoma brucei rhodesiense STIB 900 infected in NMRI mouse assessed as reduction of parasitemia at 50 mg/kg, po administered for 3 consecutive days starting 1 day post infection measured at 24 hrs post last dose relative to control; type: functional; set-up: scale not given: the % may be the effect or the level left
Procedure, shortened: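 Female mice infected with STIB900 were dosed orally at 50 mg/kg/day on three consecutive days, starting 1 day post-infection. Compound was in 100% DMSO diluted 10-fold in distilled water, given at 0.1 mL/10 g. Tail-blood parasitaemia was measured 24 h after the last dose versus 4 untreated infected controls. Values are means of 2 mice.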

Rhodesain = Rhodesain (Trypanosoma brucei rhodesiense, UniProt Q95PM0); assay: Inhibition of Trypanosoma brucei rhodesiense rhodesain using Cbz-Phe-Arg-AMC as substrate by fluorimetric method
Procedure, shortened: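 Fluorescence-based assay run at 25 °C in 50 mM sodium acetate pH 5.5 with 5 mM EDTA, 200 mM NaCl and 0.005% Brij35. IC50 values were converted to Ki with the Cheng-Prusoff equation. Values are the average of two measurements, each done in duplicate.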

[2] = tested on: Trypanosoma brucei rhodesiense; assay: Antitrypanosomal activity against bloodstream form of Trypanosoma brucei rhodesiense STIB 900 assessed as parasite growth inhibition after 72 hrs by Alamar blue assay; type: functional; details: STIB 900, 72 h
Procedure, shortened: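 Standard 72 h growth-inhibition assay with STIB 900 bloodstream trypomastigotes and Alamar Blue read-out. Value is the mean of at least 2 measurements.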

[3] = Selectivity index, ratio of Ki for human CatL to Ki for Trypanosoma brucei rhodesiense rhodesain
Procedure, shortened: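 Ki(hCatL)/Ki(RD). Fluorimetric assays at 25 °C: RD in 50 mM sodium acetate pH 5.5; hCatL in 50 mM Tris pH 6.5; both buffers with 5 mM EDTA, 200 mM NaCl, 0.005% Brij35. Ki derived from IC50 by Cheng-Prusoff. Each value is the mean of two measurements, each done in duplicate.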

[4] = Solubility of the compound at pH 6.5 by LYSA; type: physicochemical; details: buffer
Procedure, shortened: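 Lyophilization solubility assay at pH 6.5.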

[5] = Octanol-water intrinsic distribution co-efficient, log D of the compound at 100 uM at pH 7.4 after 16 to 22 hrs by CAMDIS assay; type: physicochemical
Procedure, shortened: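 Octanol/aqueous buffer (pH 7.4) intrinsic distribution coefficient measured in the CAMDIS carrier-mediated distribution system.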

[6] = Selectivity index, ratio of IC50 for rat L6 cells to IC50 for bloodstream form of Trypanosoma brucei rhodesiense STIB 900; type: toxicity; details: read-out: Ratio IC50
Procedure, shortened: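 Ratio of L-6 rat skeletal myoblast IC50 to T. b. rhodesiense STIB 900 bloodstream trypomastigote IC50, both from Alamar Blue growth-inhibition assays. Each IC50 is the mean of at least 2 measurements.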

Rhodesain, sequence (Q95PM0 whole entry): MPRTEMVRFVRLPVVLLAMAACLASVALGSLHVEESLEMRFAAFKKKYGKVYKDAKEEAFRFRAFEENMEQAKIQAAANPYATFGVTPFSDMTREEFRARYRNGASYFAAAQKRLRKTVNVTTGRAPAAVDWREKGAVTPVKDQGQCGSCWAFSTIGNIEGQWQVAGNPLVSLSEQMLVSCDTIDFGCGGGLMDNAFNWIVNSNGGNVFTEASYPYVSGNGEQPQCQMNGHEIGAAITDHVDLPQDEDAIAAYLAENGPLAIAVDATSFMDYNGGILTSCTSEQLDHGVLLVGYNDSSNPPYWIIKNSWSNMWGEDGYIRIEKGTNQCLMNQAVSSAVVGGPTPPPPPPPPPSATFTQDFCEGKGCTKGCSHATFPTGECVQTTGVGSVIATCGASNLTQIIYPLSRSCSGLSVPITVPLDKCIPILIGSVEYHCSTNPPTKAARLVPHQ
Procathepsin L, sequence (P07711 whole entry): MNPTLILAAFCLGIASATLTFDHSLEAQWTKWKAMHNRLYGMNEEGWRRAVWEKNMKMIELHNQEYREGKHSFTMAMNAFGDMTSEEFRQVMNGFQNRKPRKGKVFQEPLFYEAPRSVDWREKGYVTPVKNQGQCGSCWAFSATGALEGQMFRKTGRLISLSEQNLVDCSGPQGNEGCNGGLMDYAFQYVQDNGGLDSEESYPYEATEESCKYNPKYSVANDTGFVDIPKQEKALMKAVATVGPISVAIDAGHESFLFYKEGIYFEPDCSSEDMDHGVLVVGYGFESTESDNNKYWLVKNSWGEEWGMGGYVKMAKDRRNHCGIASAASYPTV

SMILES | Ki (Procathepsin L) [nM] | IC50 (L6) [nM] | Activity [1] [%] | Ki (Rhodesain) [nM] | IC50 [2] [nM] | Ratio Ki [3] | solubility [4] [µg/mL] | logD at 100 µM [5] | selectivity ratio [6]
N#CC1(NC(=O)[C@H](Cc2ccc(OC(F)(F)F)c(Cl)c2)NC(=O)c2cnn(-c3ccncc3)n2)CC1 | 82 | > 10000 | 43.3 | 16 | 0.6 | 5 | 5.2 (≈ 10 µM) | 3.69 | 
N#CC1(NC(=O)[C@H](Cc2ccc(OC(F)(F)F)c(Cl)c2)NC(=O)c2cnn(C3COC3)n2)CC1 | 25 | 96000 | 43.1 | 31 | 3 | 0.8 | 4 (≈ 8.02 µM) | 2.58 | 32000
N#CC1(NC(=O)[C@H](Cc2ccc(Cl)c(Cl)c2)NC(=O)c2cnn(C3CCOCC3)n2)CC1 | 93 | > 100000 |  | 4 | 23 | 23 |  |  | 
N#CC1(NC(=O)[C@H](Cc2cccc(Cl)c2)NC(=O)c2cnn(-c3ccc(F)cc3)n2)CC1 |  |  |  | 7.4 to 597 |  | 18 to 507 |  |  | 
N#CC1(NC(=O)[C@H](Cc2ccc(OCC3CCC3)c(Cl)c2)NC(=O)c2cnn(-c3ccc(F)cc3)n2)CC1 | 314 | 7600 |  | 16 | 27 | 20 | < 0.3 |  | 281
N#CC1(NC(=O)[C@H](Cc2ccc(OCc3ccccc3)cc2)NC(=O)c2cnn(-c3ccc(F)cc3)n2)CC1 | 1470 | > 10000 |  | 17 | 19 | 87 | < 0.3 |  | 
N#CC1(NC(=O)[C@H](Cc2ccc(OC(F)(F)F)c(Cl)c2)NC(=O)c2cnn(-c3ccc(Cl)cc3)n2)CC1 | 467 | 8300 |  | 10 | 22 | 47 | < 0.3 |  | 377
N#Cc1ccccc1C[C@H](NC(=O)c1cnn(-c2ccc(F)cc2)n1)C(=O)NC1(C#N)CC1 |  |  |  | 7.4 to 597 |  | 18 to 507 |  |  | 
N#CC1(NC(=O)[C@H](Cc2ccc(Cl)c(Cl)c2)NC(=O)c2cnn(C3COC3)n2)CC1 | 78 | > 100000 | 45.3 | 33 | 8 | 2.4 |  |  | 
N#CC1(NC(=O)[C@H](Cc2ccccc2)NC(=O)c2cnn(-c3ccc(F)cc3)n2)CC1 |  |  |  | 7.4 to 597 |  | 18 to 507 |  |  | 
Cc1ccc(C(=O)Nc2ccc(S(=O)(=O)O)c3cc(S(=O)(=O)O)cc(S(=O)(=O)O)c23)cc1NC(=O)c1cccc(NC(=O)Nc2cccc(C(=O)Nc3cc(C(=O)Nc4ccc(S(=O)(=O)O)c5cc(S(=O)(=O)O)cc(S(=O)(=O)O)c45)ccc3C)c2)c1 [SURAMIN] |  |  |  |  | 46 |  |  |  | 
COCCOc1ccc(C[C@H](NC(=O)c2cnn(-c3ccc(F)cc3)n2)C(=O)NC2(C#N)CC2)cc1Cl | 181 to 314 |  |  | 9 to 16 | 27 to 190 | 18 to 507 |  |  | 
N#CC1(NC(=O)[C@H](Cc2ccc(Cl)c(Cl)c2)NC(=O)c2cnn(C3CCC3)n2)CC1 | 7 | 58200 |  | 71 | 4 | 0.1 |  |  | 14600
N#CC1(NC(=O)[C@H](Cc2ccc(OC(F)(F)F)c(Cl)c2)NC(=O)c2cnn(C3CCNC3)n2)CC1 (stereo not given in full) | 14 | 56000 | 0.4 | 93 | 0.2 | 0.2 | 253 (≈ 494 µM) | 1.33 | 280000
CSc1ccc(OCc2ncc([N+](=O)[O-])n2C)cc1 [FEXINIDAZOLE] |  |  |  |  | 1710 to 2930 |  |  |  | 
